This is a sample that favours compounds with a hit; in the whole collection about 3.8% have one here.
TMEM16A inh: TMEM16A chloride channel inhibitors, primary screen, cell-based, HTS; HEK293 TMEM16A/YFP iodide influx fluorescence, ionomycin; normalized B-score (activity score, 25-100; higher = stronger inhibition) at 10 µM; 310,000 compounds, 1.2% hits;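 active = ratio plate-corrected score three or more library SD toward inhibition, starting fluorescence score within five deviations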;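 also: score derived from kinetic fluorescence span divided by baseline fluorescence per well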
MC4R antagonist: MC4R antagonists of cAMP signaling, primary screen, cell-based, TR-FRET, antagonist arm of biased-ligand search | Melanocortin receptor 4 (Homo sapiens), P32245 | MC4R-expressing cells, MTII-stimulated cAMP, LANCE TR-FRET | inhibition, % at 6.5 µM | 360,000 compounds, 0.48% hits;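 active = inhibition above its plate's cutoff, the mean of tested wells on that plate plus 3 SD, cut at about 29% in these data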
Target sequence (P32245 whole entry, looked up): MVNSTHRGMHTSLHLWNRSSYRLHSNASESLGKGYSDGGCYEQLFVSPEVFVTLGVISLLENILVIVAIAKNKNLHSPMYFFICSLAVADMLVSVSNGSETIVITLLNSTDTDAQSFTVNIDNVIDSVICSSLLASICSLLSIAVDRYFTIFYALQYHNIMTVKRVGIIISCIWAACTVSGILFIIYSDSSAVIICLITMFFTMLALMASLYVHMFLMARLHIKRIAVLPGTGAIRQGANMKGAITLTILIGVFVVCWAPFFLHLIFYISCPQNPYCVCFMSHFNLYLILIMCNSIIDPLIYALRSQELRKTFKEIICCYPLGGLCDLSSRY
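Material – human MC4R-expressing U2OS cells · Repeats – no replicates · Detection – TR-FRET with Eu-cAMP and labeled anti-cAMP, 671 nm · Times – compound 30 min, challenge 1 h, detection 1 h · Compound – single nominal compound dose of 6.5 µM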
ANO1 activ: TMEM16A chloride channel activators or potentiators, primary screen, cell-based, HTS | Anoctamin-1 (Mus musculus), Q8BHY3 | B-score at 10 µM | 340,000 compounds, 0.3% hits | AID 623877, 2012 | HEK293 TMEM16A/YFP-H148Q/I152L, iodide quench fluorescence; hits give low values;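 active = fluorescence-ratio B-score plate-corrected deviation score at least 3 library SD below zero, with starting fluorescence score within 5 deviations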;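 also: channel opened by trigger with iodide after compound preincubation; score built on the fluorescence ratio of max minus min over baseline; more negative score means more quench and so TMEM16A activation or potentiation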
CSC inhib: cancer stem cell viability inhibitors, primary screen, luminescence | cancer stem cell-like cells viability | inhibition, % at 7.5 µM | 300,000 compounds, 1.1% hits; in the data active = inhibition above about 75%; inconclusive = no clear call, values can overlap the other calls; tested in HMLE shEcad cells
MC4R barr agon: MC4R agonists recruiting beta-arrestin, primary screen, cell-based, luminescence, agonist arm of biased-ligand search. Melanocortin receptor 4 (Homo sapiens), P32245. AID 540308, 2011. 360,000 compounds, 0.98% hits. U2OS MC4R beta-arrestin complementation; percent of melanotan II response, DMSO zero. activation, % at 8.9 µM;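 active = activation above a per-plate cutoff, the mean activation of sample wells on that plate plus 3 SD, cut at about 8% in these data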
Beta apoptosis: inhibitors of cytokine-induced beta cell apoptosis, primary screen, luminescence | INS-1E cytokine-induced death, ATP luminescence, 48 h; percent of positive-control rescue, neutral wells zero | protection from apoptosis, % (concentration not given with the values) | 300,000 compounds, 0.8% hits | AID 435005, 2010;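 active = Every replicate reaches about 75%, or at least half do and their mean reaches it too, limit read from the data; inconclusive = At least half of replicates reach the limit but their mean does not; inactive = Under half of replicates reach the limit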;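 also: higher means more ATP so stronger rescue from cytokine killing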
Large screens that a line does not name were inactive.

CC(C)(C)NC(=O)NC(=O)CSc1nnc(COc2ccccc2Cl)o1	TMEM16A inh 100
Cc1ccc(S(=O)(=O)Nc2nc3ccccc3nc2N2CCOCC2)cc1	none (no result: TMEM16A inh)
Cc1ccc(Nc2nc3c(c(=O)[nH]c(=O)n3C)n2Cc2ccc(F)cc2)cc1	MC4R barr agon 8.9 (no result: CSC inhib)
COc1ccc(C2CC(c3c(O)cc(C)oc3=O)=NCCS2)c(OC)c1 (stereo unspecified)	CSC inhib 80 (no result: Beta apoptosis)
CC(=O)Nc1nc(-c2ccc([N+](=O)[O-])cc2)cs1	none
N#Cc1ccccc1S(=O)(=O)N1CCN(C(=O)CCNS(=O)(=O)c2ccc(Cl)cc2)CC1	none (no result: TMEM16A inh, CSC inhib, Beta apoptosis)
COc1cc(CNCCc2ccccc2)cc(Br)c1OCC(=O)Nc1ccccc1C	MC4R barr agon 8.6 (no result: CSC inhib)
CCCCn1c(N)c(N(CCOC)C(=O)CCCc2cccs2)c(=O)[nH]c1=O	none
COc1cc(Br)cc(/C=C/c2ccc3cccc(O)c3n2)c1O	CSC inhib 92
Brc1csc(/C=N/Nc2nc3ccccc3s2)c1	none
CSc1ccccc1NC(=O)c1cc(-c2ccc3c(c2)OCO3)on1	MC4R barr agon 12
Brc1ccccc1/C=N/Nc1ccccn1	MC4R barr agon 9.4
O=C(COC(=O)/C=C/c1cccc(Br)c1)Nc1ccc(Cl)cn1	none (no result: TMEM16A inh, ANO1 activ, CSC inhib, Beta apoptosis)
O=C(N/N=C\c1cn(-c2ccccc2)nc1-c1ccccc1)c1ccc(Br)o1	Beta apoptosis 110
CCN(CC)CCCNC1=C(Cl)C(=O)c2ccccc2C1=O	CSC inhib 106.6, Beta apoptosis 97.7
CCOc1ccc(C(=O)OCC(=O)NCc2ccccc2)cc1OCC	none (no result: TMEM16A inh, CSC inhib)
COc1ccc(NC(=O)CCc2nnc3ccc(NCc4ccco4)nn23)cc1OC	none (no result: Beta apoptosis)
CN1CCC(N(C)C(=O)c2ccc(Cl)c(S(=O)(=O)N(C)c3ccc(Cl)cc3)c2)CC1	none (no result: TMEM16A inh)
O=C1C([N+](=O)[O-])=C(O)c2cccc3cccc1c23	none (no result: MC4R antagonist, ANO1 activ, MC4R barr agon)
COc1ccc2c(COC(=O)[C@H](C)NS(=O)(=O)c3ccccc3F)cc(=O)oc2c1	none (no result: TMEM16A inh)
COc1ccc(N(CC(=O)Nc2ccccc2F)S(=O)(=O)c2ccc(OC)c(OC)c2)cc1	none (no result: Beta apoptosis)
CCN(CC)c1ccc(CN(C(=O)c2cccs2)C2CCS(=O)(=O)C2)cc1 (stereo unspecified)	none
COc1ccccc1NCC(=O)N/N=C/c1c(O)ccc2ccccc12	Beta apoptosis 77
COc1ccc(C(=O)Nc2cccc(/C=C/c3nc4ccccc4c(=O)[nH]3)c2)cc1	CSC inhib 78
Cc1ccc(NC(=O)/C=C/c2ccco2)cc1S(=O)(=O)N1CCCCCC1	TMEM16A inh 25
CCOC(=O)c1ccc(NC(=O)Cn2ncc(Cl)c(Cl)c2=O)cc1	CSC inhib 90
CCC(=O)c1ccc2c(c1)OCCO2	none
Cn1ncc2c(O/N=C(\N)c3ccc(C(C)(C)C)cc3)ncnc21	CSC inhib 108, MC4R barr agon 36, Beta apoptosis 110
Cc1csc(NC(C)c2nc3cc(Cl)c(Cl)cc3n2CCCO)n1 (stereo unspecified)	none
Cc1cc(N(C)Cc2ccccc2)nc2cc(O)ccc12	none
CCCCCCc1ccc(N2C[C@H](Cc3ccccc3)[C@@H](CC(=O)NCc3ccc(OC)cc3)C2=O)cc1	Beta apoptosis 100
O=C(Nc1ccc(C(F)(F)F)cc1)C1CCN(S(=O)(=O)c2ccc(N3CCCC3=O)cc2)CC1	Beta apoptosis 101
CCCSc1nc2c(c(=O)[nH]c(=O)n2C)n1Cc1ccc(C)cc1	none
CC(C)(C)c1ccc(OCCCCCCN2CCNCC2)cc1	none
COC1=C(Nc2ccc(C)cc2)C(=O)c2ccccc2C1=O	none
COc1ccc(-c2ccc3[nH]c4c(c3c2)CCN2C(=O)[C@@H]([C@H](C)O)[C@@H](N(C)C(=O)Nc3ccccc3)C[C@@H]42)cc1	none (no result: TMEM16A inh, ANO1 activ, CSC inhib, Beta apoptosis)
COc1ccc(/C=N/NC(=O)CSc2nnc(CCCc3ccc(OC)c(C)c3)o2)cc1	TMEM16A inh 100 (no result: CSC inhib)
Cc1ccc(OCCSc2nc(NC(C)C)nc(NC(C)C)n2)cc1	CSC inhib 89.6
Cc1ccc(S(=O)(=O)N2CCOCC2)cc1C(=O)Nc1nc(-c2ccccn2)cs1	Beta apoptosis 76 (no result: TMEM16A inh)
CCCOC(=O)c1ccc(Oc2c(-c3ccc(OC)cc3O)n[nH]c2C)cc1	CSC inhib 132
CN[C@H]1C[C@H]2c3cc(N4CCN(C)CC4)ccc3CCN2C(=O)[C@H]1[C@H](C)O	none (no result: TMEM16A inh, ANO1 activ, CSC inhib, Beta apoptosis)
Cc1ccc(NC(=O)c2ccccc2NS(=O)(=O)c2ccc(Cl)s2)cc1S(=O)(=O)N1CCOCC1	TMEM16A inh 25 (no result: CSC inhib, Beta apoptosis)
CC(C)C(C)(C#N)NC(=O)CSc1nnc(-c2ccncc2)n1Cc1ccccc1 (stereo unspecified)	TMEM16A inh 25
CC(C)(C)N/N=C/c1cc(Cl)cc([N+](=O)[O-])c1O	none
COc1ccc(NC(=O)C2Cc3c(-c4cccc(C(N)=O)c4)ccnc3O2)cc1 (stereo unspecified)	none (no result: TMEM16A inh, ANO1 activ, CSC inhib, Beta apoptosis)
CCN1C/C(=C/c2ccc(OC)c(O)c2)C(=O)/C(=C/c2ccc(OC)c(O)c2)C1	CSC inhib 102, Beta apoptosis 97
CCOc1ccc(OCc2ccc(C(=O)NN=Cc3ccc[nH]3)cc2)cc1	CSC inhib 92, Beta apoptosis 123 (no result: TMEM16A inh)
COc1ccc(-c2cc(-c3ccccc3)nc(N)n2)c(O)c1	none (no result: TMEM16A inh, CSC inhib, Beta apoptosis)
Cc1ccc(N/N=C(\Cc2nc3ccccc3[nH]2)c2ccccc2)cc1	CSC inhib 92
O=C1C(Cl)=C(NCc2cccnc2)C(=O)c2ccccc21	Beta apoptosis 83.6
Cc1cc(C(=O)CN2C(=O)C(=O)N(Cc3ccccc3)C2=O)c(C)n1Cc1ccccc1	CSC inhib 97 (no result: TMEM16A inh)
COc1cc(C2CC(=O)c3c([nH]c(C(=O)OCCOC(C)C)c3C)C2)cc(OC)c1OC (stereo unspecified)	TMEM16A inh 100
COc1ccc(OC)c(C2=Nn3c(nnc3-c3cccc(OC(C)C)c3)SC2)c1	ANO1 activ -5
O=C(O)c1cccc(Cn2c(Cl)c(/C=N/Nc3ccccc3)sc2=O)c1	ANO1 activ -35
COc1cc(OC)c(C=O)c(OC(=O)N2CCOCC2)c1	CSC inhib 128
O=[N+]([O-])c1ccc(Cl)c(/C=N/n2c(COc3ccccc3)n[nH]c2=S)c1	none
O=S(=O)(c1ccc(F)cc1)N1CCC(n2cnc3ccccc32)CC1	none

Compound activity (PubChem BioAssay)
